From ChEMBL document CHEMBL1795240, “Synthesis and anti-Trypanosoma cruzi activity of β-lapachone analogues” (Eur J Med Chem, 2011)

Key:
[1] = test system: Trypanosoma cruzi; experiment: Antitrypanosomal activity against bloodstream trypomastigote form of Trypanosoma cruzi Y isolated from albino mouse blood after 24 hrs; type: functional, organism-based
Method in brief: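 Y-strain bloodstream trypomastigotes taken from infected albino mice at peak parasitaemia, isolated by differential centrifugation, and resuspended at 10^7 cells/mL in DMEM with 10% mouse blood. Compounds were added from DMSO stocks, with final DMSO never above 0.1%.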

[2] = test system: Trypanosoma cruzi; experiment: Ratio of Benzidazole IC50 to compound IC50 for bloodstream trypomastigote form of Trypanosoma cruzi Y; type: functional

SMILES	IC50 [1] [µM]	EC50 ([1]; read-out: ED50 (the source's name)) [µM]	Ratio IC50 [2]
O=C1C(=O)c2ccccc2C2=C1C[C@@H]1CCC=C[C@@H]1O2	161	–	–
O=C1C(=O)c2ccccc2C2=C1C[C@@H]1CCCO[C@@H]1O2	35.4	–	–
O=C1C(=O)c2ccccc2C2=C1CCC(c1ccc(Cl)cc1)O2 (centres undefined)	20.2	–	–
CC1(C)CCC2=C(O1)c1ccccc1C1(CO1)C2=O (centres undefined)	1.3	–	–
CC1(C)CCc2c(c3ccccc3c3nc(-c4ccc5c(c4)OCO5)oc23)O1	25	–	–
CCOC1CC[C@H]2CC3=C(O[C@H]2O1)c1ccccc1C(=O)C3=O (some centres undefined)	331	–	–
CC1(c2ccccc2)CCC2=C(O1)c1ccccc1C(=O)C2=O (centres undefined)	123	–	–
CC1(C)CCc2c(c3ccccc3c3nc4cc(Nc5ccccc5)/c(=N/c5ccccc5)cc-4n(-c4ccccc4)c23)O1	–	61.3	–
Cc1ccc(C2CC(c3ccccc3)C3=C(O2)c2ccccc2C(=O)C3=O)cc1 (centres undefined)	849	–	–
Cc1ccc(C2CC(c3cccs3)C3=C(O2)c2ccccc2C(=O)C3=O)cc1 (centres undefined)	1860	–	–
Cc1ccc(C2CCC3=C(O2)c2ccccc2C(=O)C3=O)c(C)c1 (centres undefined)	688	–	–
Cc1ccc(C2CCC3=C(O2)c2ccccc2C(=O)C3=O)cc1 (centres undefined)	51.4	–	2
CC1(C)CCc2c(c3ccccc3c3nc(-c4c[nH]c5ccccc45)[nH]c23)O1	20	–	–
COc1ccc(C2CCC3=C(O2)c2ccccc2C(=O)C3=O)cc1 (centres undefined)	121	–	–
COC1CC[C@H]2CC3=C(O[C@H]2O1)c1ccccc1C(=O)C3=O (some centres undefined)	880	–	–
O=C1C(=O)c2ccccc2C2=C1CCC(c1ccccc1)O2 (centres undefined)	56	–	2
CC1(C)OC2=C(C(=O)C(=O)c3ccccc32)C1Nc1ccccc1 (centres undefined)	86.3	–	–
Cc1ccc(C2CC(c3ccc([N+](=O)[O-])cc3)C3=C(O2)c2ccccc2C(=O)C3=O)cc1 (centres undefined)	> 4000	–	–
CCOc1ccc(C2CCC3=C(O2)c2ccccc2C(=O)C3=O)cc1 (centres undefined)	132	–	–
O=C1C(=O)c2ccccc2C2=C1C[C@@H]1CC=C[C@@H]1O2	62.6	–	2
O=C1C(=O)c2ccccc2C2=C1CCC(c1ccc(F)cc1)O2 (centres undefined)	97.6	–	–
